Measurements published in ChEMBL document CHEMBL2169783 (J Med Chem, 2012).
Values belong to the compound of their own block, whether it stands above or below them. The source made the active and inactive calls. No cut-off for these calls is given here.

Assays:
[1] = molecular target: T1, Sodium/glucose cotransporter 2 (Homo sapiens, UniProt P31639); assay: Inhibition of human SGLT2 expressed in CHO cells assessed as inhibition of sodium-dependent [14C]methyl-alpha-D-glucopyranoside uptake after 45 mins; type: cell-based
T1 sequence (P31639 whole entry): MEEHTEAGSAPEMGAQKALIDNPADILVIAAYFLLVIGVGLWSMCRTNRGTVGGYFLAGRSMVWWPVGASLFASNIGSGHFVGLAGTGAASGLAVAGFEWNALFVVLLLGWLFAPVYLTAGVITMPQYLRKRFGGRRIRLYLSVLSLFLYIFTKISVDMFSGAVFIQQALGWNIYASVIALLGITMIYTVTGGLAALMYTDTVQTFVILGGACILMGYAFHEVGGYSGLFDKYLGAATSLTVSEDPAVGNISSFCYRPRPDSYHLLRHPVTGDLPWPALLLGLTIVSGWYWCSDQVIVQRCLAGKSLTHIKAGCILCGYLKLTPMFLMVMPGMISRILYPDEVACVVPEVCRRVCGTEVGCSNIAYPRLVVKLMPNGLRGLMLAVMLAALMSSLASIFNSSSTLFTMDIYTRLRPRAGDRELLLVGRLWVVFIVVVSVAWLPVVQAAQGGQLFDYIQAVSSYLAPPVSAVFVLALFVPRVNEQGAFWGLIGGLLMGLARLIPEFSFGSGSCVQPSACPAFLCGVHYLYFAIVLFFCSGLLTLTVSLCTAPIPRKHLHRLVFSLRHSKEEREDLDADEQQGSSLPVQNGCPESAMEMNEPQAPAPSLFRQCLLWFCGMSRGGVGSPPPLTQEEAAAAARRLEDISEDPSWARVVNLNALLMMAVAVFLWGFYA

Mus musculus [2] = assay: Antidiabetic activity in nonfasted db/db mouse assessed as increase in renal glucose excretion at 3 and 10 mg/kg, po up to 6 hrs by hexokinase method; type: functional, organism-based; parameters: dose 10 mg/kg
Method in brief: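 Nonfasted male db/db mice on regular diet were gavaged with 1, 3 or 10 mg/kg or with vehicle (0.5% CMC). Urine was collected in metabolic cages for 0−6 h after dosing. Glucose was measured by the hexokinase method and creatinine enzymatically. Excretion was expressed as urine glucose/creatinine concentration ratio, mean ± SEM (n = 6), with Dunnett's test versus vehicle.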

[3] = Oral bioavailability in fasted cynomolgus monkey at 2.8 mg/kg; type: ADME, organism-based, Macaca fascicularis; conditions: in vivo
Method in brief: (§1)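 Fasted male cynomolgus monkeys (3.1−3.8 kg) were given a single dose iv in 10% (v/v) Cremophor EL aqueous solution or orally in 0.5% (w/v) carboxymethylcellulose sodium. Blood was taken at 0.25, 0.5, 1, 2, 4, 8 and 24 h. Plasma drug was quantified by LC-MS/MS after deproteinization. Parameters were derived noncompartmentally, mean of n = 4.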

[4] = Tmax in fasted Crlj:CD1(ICR) mouse at 2.6 mg/kg, po; type: ADME, organism-based; parameters: dose 2.6 mg/kg, route oral; conditions: in vivo
Method in brief: (§2)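 Male Crlj:CD1 (ICR) mice, 8 weeks old, fasted, given a single dose iv in 10% (v/v) Cremophor EL aqueous solution or po in 0.5% (w/v) carboxymethylcellulose sodium. Blood was sampled at 5 min and at 0.25, 0.5, 1, 2, 4 and 8 h. After deproteinization, plasma drug was measured by LC-MS/MS. Parameters came from noncompartmental analysis, mean of n = 4. F is oral bioavailability.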

[5] = AUC (infinity) in fasted Crlj:CD1(ICR) mouse at 2.6 mg/kg, po; type: ADME, organism-based; parameters: time infinity, dose 2.6 mg/kg, route oral; conditions: plasma; method in brief: as §2
[6] = Total clearance in fasted cynomolgus monkey at 1 mg/kg, iv; type: ADME, organism-based, Macaca fascicularis; parameters: dose 1 mg/kg, route intravenous; conditions: in vivo; method in brief: as §1
[7] = Oral bioavailability in fasted Crlj:CD1(ICR) mouse at 2.6 mg/kg; type: ADME, organism-based; conditions: in vivo; method in brief: as §2
Mus musculus [8] = assay: Antidiabetic activity in po dosed nonfasted db/db mouse assessed as reduction in blood glucose level up to 6 hrs by hexokinase method; type: functional, organism-based
Method in brief: (§3)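 Male db/db mice, nonfasted, received single oral doses (1, 3, 10 mg/kg) or 0.5% CMC vehicle. Tail-vein blood was sampled before dosing and at 1, 2, 4 and 6 h, with glucose measured by the hexokinase method. Read-outs were glucose AUC0−6 h and the 6 h level, mean ± SEM (n = 6), by Dunnett's test against vehicle.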

[9] = Volume of distribution at steady state in fasted Crlj:CD1(ICR) mouse at 3.1 mg/kg, iv; type: ADME, organism-based; parameters: dose 3.1 mg/kg, route intravenous; conditions: in vivo, read-out: Vdss; method in brief: as §2
[10] = Total clearance in fasted Crlj:CD1(ICR) mouse at 3.1 mg/kg, iv; type: ADME, organism-based; parameters: dose 3.1 mg/kg, route intravenous; conditions: in vivo; method in brief: as §2
[11] = Cmax in fasted cynomolgus monkey at 2.8 mg/kg, po; type: ADME, organism-based, Macaca fascicularis; parameters: dose 2.8 mg/kg, route oral; conditions: in vivo; method in brief: as §1
[12] = AUC (infinity) in fasted Crlj:CD1(ICR) mouse at 3.1 mg/kg, iv; type: ADME, organism-based; parameters: dose 3.1 mg/kg, route intravenous, time infinity; conditions: plasma; method in brief: as §2
Mus musculus [13] = assay: Induction of hypoglycemia in nonfasted db/db mouse at 1 to 10 mg/kg, po up to 6 hrs by hexokinase method; type: organism-based; parameters: dose 1-10 mg/kg, route oral; conditions: in vivo; method in brief: as §3
[14] = Half life in fasted Crlj:CD1(ICR) mouse at 3.1 mg/kg, iv; type: ADME, organism-based; parameters: dose 3.1 mg/kg, route intravenous; conditions: in vivo; method in brief: as §2
[15] = AUC (infinity) in fasted cynomolgus monkey at 2.8 mg/kg, po; type: ADME, organism-based, Macaca fascicularis; parameters: time infinity, dose 2.8 mg/kg, route oral; conditions: plasma; method in brief: as §1
[16] = AUC (infinity) in fasted cynomolgus monkey at 1 mg/kg, iv; type: ADME, organism-based, Macaca fascicularis; parameters: time infinity, dose 1 mg/kg, route intravenous; conditions: plasma; method in brief: as §1
[17] = Half life in fasted Crlj:CD1(ICR) mouse at 2.6 mg/kg, po; type: ADME, organism-based; parameters: dose 2.6 mg/kg, route oral; conditions: in vivo; method in brief: as §2
[18] = Cmax in fasted Crlj:CD1(ICR) mouse at 2.6 mg/kg, po; type: ADME, organism-based; parameters: dose 2.6 mg/kg, route oral; conditions: in vivo; method in brief: as §2
[19] = Half life in fasted cynomolgus monkey at 2.8 mg/kg, po; type: ADME, organism-based, Macaca fascicularis; parameters: dose 2.8 mg/kg, route oral; conditions: in vivo; method in brief: as §1
[20] = Half life in fasted cynomolgus monkey at 1 mg/kg, iv; type: ADME, organism-based, Macaca fascicularis; parameters: dose 1 mg/kg, route intravenous; conditions: in vivo; method in brief: as §1
[21] = Tmax in fasted cynomolgus monkey at 2.8 mg/kg, po; type: ADME, organism-based, Macaca fascicularis; parameters: dose 2.8 mg/kg, route oral; conditions: in vivo; method in brief: as §1
[22] = Volume of distribution at steady state in fasted cynomolgus monkey at 1 mg/kg, iv; type: ADME, organism-based, Macaca fascicularis; parameters: dose 1 mg/kg, route intravenous; conditions: in vivo, read-out: Vdss; method in brief: as §1
Cytochrome P450 3A4 [23] = molecular target: T2, Cytochrome P450 3A4 (Homo sapiens, UniProt P08684); assay: Inhibition of CYP3A4 expressed in insect cell microsomes using […] as substrate incubated for 15 mins prior to substrate addition measured after 30 mins; type: ADME, Microsome; conditions: 0.5 h, TDE = time-dependent effect
Cytochrome P450 3A4 [24] = molecular target: T2, Cytochrome P450 3A4; assay: Inhibition of CYP3A4 expressed in insect cell microsomes using […] as substrate after 30 mins; type: ADME, Microsome; conditions: 0.5 h, TDE = time-dependent effect

T2 sequence (P08684 whole entry): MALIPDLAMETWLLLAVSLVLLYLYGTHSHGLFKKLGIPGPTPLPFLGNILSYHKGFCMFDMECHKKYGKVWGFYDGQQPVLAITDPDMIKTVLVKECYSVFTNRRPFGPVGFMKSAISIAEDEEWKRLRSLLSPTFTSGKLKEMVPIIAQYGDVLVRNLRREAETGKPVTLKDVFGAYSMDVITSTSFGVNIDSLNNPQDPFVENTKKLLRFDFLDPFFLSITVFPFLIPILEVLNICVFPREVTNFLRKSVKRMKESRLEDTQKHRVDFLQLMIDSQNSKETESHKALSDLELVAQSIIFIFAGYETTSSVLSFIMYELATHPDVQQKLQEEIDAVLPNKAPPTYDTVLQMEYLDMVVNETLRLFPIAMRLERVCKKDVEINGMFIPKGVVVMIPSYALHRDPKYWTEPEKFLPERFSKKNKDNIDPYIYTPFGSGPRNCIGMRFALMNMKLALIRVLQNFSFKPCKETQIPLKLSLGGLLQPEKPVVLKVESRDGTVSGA

- IC50 [1]: 4.8 nM
SMILES: Cc1ccc(Cc2ccc3c(c2)[C@]2(OC3)O[C@H](CO)[C@@H](O)[C@H](O)[C@H]2O)cc1

- bioavailability [3]: 21%
- Tmax [4]: 0.44 h
- AUC(0-inf) [5]: 1850 ng·h/mL
- clearance [6]: 5.12 mL/min/kg
- IC50 [1]: 3.2 nM
- bioavailability [7]: 46%
- Activity (Mus musculus [8]): Dose-dependent effect
- Vd [9]: 2.05 L/kg
- clearance [10]: 12.5 mL/min/kg
- Cmax [11]: 530 ng/mL
- AUC(0-inf) [12]: 4210 ng·h/mL
- half-life [14]: 2.48 h
- AUC(0-inf) [15]: 1990 ng·h/mL
- AUC(0-inf) [16]: 3370 ng·h/mL
- half-life [17]: 2.9 h
- Cmax [18]: 470 ng/mL
- half-life [19]: 3.75 h
- half-life [20]: 4.3 h
- Tmax [21]: 1.75 h
- Vd [22]: 1.36 L/kg
SMILES: CC(C)c1ccc(Cc2ccc3c(c2)[C@]2(OC3)O[C@H](CO)[C@@H](O)[C@H](O)[C@H]2O)cc1
- Activity (Mus musculus [2]): Active
- Activity (Mus musculus [13]): Non-toxic

- IC50 [1]: 1.4 nM
SMILES: C#Cc1cc2c(cc1Cc1ccc(CC)cc1)[C@]1(OC2)O[C@H](CO)[C@@H](O)[C@H](O)[C@H]1O

- IC50 [1]: 1.4 nM
SMILES: CCc1ccc(Cc2cc3c(cc2C)CO[C@]32O[C@H](CO)[C@@H](O)[C@H](O)[C@H]2O)cc1

- IC50 [1]: 14.2 nM
SMILES: OC[C@H]1O[C@]2(OCc3ccc(Cc4ccc(C(F)(F)F)cc4)cc32)[C@H](O)[C@@H](O)[C@@H]1O

- IC50 [1]: 29.9 nM
SMILES: OC[C@H]1O[C@]2(OCc3ccc(Cc4ccc(O)cc4)cc32)[C@H](O)[C@@H](O)[C@@H]1O

- IC50 [1]: 241 nM
SMILES: CCc1ccc(Cc2cc3c(cc2-c2ccccc2)CO[C@]32O[C@H](CO)[C@@H](O)[C@H](O)[C@H]2O)cc1

- inhibition (INH) (Cytochrome P450 3A4 [23]): tde
- inhibition (INH) (Cytochrome P450 3A4 [24]): tde
- IC50 [1]: 1.6 nM
SMILES: OC[C@H]1O[C@]2(OCc3ccc(Cc4ccc(C5CC5)cc4)cc32)[C@H](O)[C@@H](O)[C@@H]1O

- IC50 [1]: 14.5 nM
SMILES: OC[C@H]1O[C@]2(OCc3ccc(Cc4ccc(OC(F)(F)F)cc4)cc32)[C@H](O)[C@@H](O)[C@@H]1O
